Bioassay records from PubChem BioAssay.
Rpn11 inh: blocks the human proteasome subunit Rpn11; human 26S proteasome, Ub4-pepOG fluorescence polarization; 20S core pre-blocked with epoxomicin; O00487; calls only at 20 µM; 0.59% of 360,000 active;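 active = inhibition at 20 µM, scaled to each plate's controls, above about 33%, limit read from the data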
HNF4A DNA FP: change in binding of human HNF4 alpha to DNA; P41235; HNF4a-FITC DNA binding, fluorescence polarization, 1 h; activity change, % at 10 µM; 0.3% of 360,000 active; in the data active = activity change above about 30%, passing the limit was not always enough
Target sequence (P41235 whole entry, looked up): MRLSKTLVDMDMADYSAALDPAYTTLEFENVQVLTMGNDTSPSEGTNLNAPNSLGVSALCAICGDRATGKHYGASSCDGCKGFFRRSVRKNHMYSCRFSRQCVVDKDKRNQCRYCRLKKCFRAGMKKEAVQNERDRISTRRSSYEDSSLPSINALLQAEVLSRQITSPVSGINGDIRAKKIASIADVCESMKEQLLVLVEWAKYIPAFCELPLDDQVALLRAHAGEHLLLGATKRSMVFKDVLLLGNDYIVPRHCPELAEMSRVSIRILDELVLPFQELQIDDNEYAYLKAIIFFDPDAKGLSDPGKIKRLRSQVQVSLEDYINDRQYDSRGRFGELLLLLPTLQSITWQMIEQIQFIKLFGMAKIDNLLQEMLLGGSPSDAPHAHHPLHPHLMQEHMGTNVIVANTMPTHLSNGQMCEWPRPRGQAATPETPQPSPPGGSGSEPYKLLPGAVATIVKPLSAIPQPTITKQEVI
TPT1 inhibitor: C. albicans TPT1 enzyme inhibition; recombinant caTPT1, FP RNA substrate dephosphorylation; inhibition, % at 5 µM; 0.81% of 300,000 active; AID 1962;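 active = inhibition above the mean of all tested compounds plus 3 SD, set per screening campaign, cut at about 24% in these data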;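 also: plate controls were DMSO alone for no effect and ferristatin control at 100 nM for full effect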
CSN deneddyl inh: blocks human CSN-mediated cullin deneddylation | Q92905 | Purified CSN, SCF-Nedd8-OG deneddylation, fluorescence polarization | inhibition, % at 12.5 µM | 0.38% of 360,000 active;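 active = pattern-corrected inhibition above about 35%, with an unprinted fluorescence ratio check between 0.5 and 1.5, limit read from the data, passing the limit was not always enough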;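 also: 0% = enzyme with substrate and 100% = substrate without enzyme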
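Assay system: Purified human Csn5 enzyme expressed in HEK293T cells | Amount: Enzyme 0.24 nM | Measured by: Fluorescence polarization readout | Medium: Tris/NaCl/DTT buffer, pH 7.5 | Compound dosing: One concentration, 12.5 µM, 0.25% DMSO | Times: 90 min incubation of compound, enzyme and substrate at room temperature | Control set: no-enzyme wells high, enzyme-with-substrate wells low | Read-out: % inhibition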
* hit, by the source's call; i = inactive; . = no result shown; + = active, no number. In the library only some 1.5% were active in any assay of this set; here they are far more common.

SMILES	Rpn11 inh	HNF4A DNA FP	TPT1 inhibitor	CSN deneddyl inh
CC(C)(C)NC(=O)Cn1c(SCC(=O)N2CCCCCC2)nc2ccccc21	i	31.6*	-2.1	-3.8
CC(C)CNC(=O)COC(=O)c1c2c(nc3ccccc13)/C(=C\c1cccs1)CC2	i	14.5	.	9.2
CCN(CC)c1ccc(C=C2SC(=S)NC2=O)cc1	.	5.0	.	-73.9
Cc1ccc(N(C(=O)c2snc(C(N)=O)c2N)C(CC(C)C)C(=O)NC2CCCC2)cc1 (centres undefined)	i	-2.5	-2.3	110.5*
Cc1ccc(OCCNC(=O)C2CC(=O)N(Cc3ccccc3)C2)cc1 (centres undefined)	i	-0.8	.	-6.5
COCCN(C(=O)CCCc1nc2ccccc2s1)c1c(N)n(CC(C)C)c(=O)[nH]c1=O	i	-0.1	.	-4.5
Cc1ccc(Sc2ccc(N)cn2)cc1	i	4.6	0.5	44.7*
Cc1ccc(C(=O)CSc2nnc(CNc3nc(-c4ccccc4)cs3)n2C)cc1	i	114.5*	3.3	-4.9
CCN(CC)c1ccc(/C=C2\CCC(/C=C(\C#N)C(=O)Nc3ccccc3F)=C2N2CCOCC2)cc1	i	18.4	.	15.6
Cc1ccc(OCCN2C(=O)S/C(=C\c3ccc(C)o3)C2=O)cc1	i	13.9	12.1	4.2
O=C(c1ccncc1)N(c1ccc(N2CCOCC2)cc1)C(c1ccccc1)c1nc2ccccc2[nH]1 (centres undefined)	i	-3.6	.	-0.9
Cc1cc(C(=O)CCC(=O)N(C)CC(=O)Nc2c(Cl)cccc2Cl)c(C)s1	i	3.8	0.0	90.4*
COc1ccccc1NS(=O)(=O)c1ccc(C)c(NC(=O)C2CCCO2)c1 (centres undefined)	i	-1.0	.	-0.3
O=C(CN1CCCN(S(=O)(=O)c2ccc(F)cc2)CC1)Nc1c(Cl)cccc1Cl	i	1.7	-1.7	109.2*
O=C(COc1ccc(/C=N/NC(=O)c2ccccc2O)cc1)Nc1ccc([N+](=O)[O-])cc1	i	-4.1	0.6	42.8*
CCCC(NC(=O)CCc1c(C)c2cc3c(C)c(C)oc3cc2oc1=O)C(=O)NC(Cc1ccc(Cl)cc1)C(=O)O (centres undefined)	i	4.9	.	37.1*
COc1ccc2c(c1)C(=O)O[C@@H](c1ccccc1)C[C@@H](O)C(=O)CC2	.	1.7	.	86.5*
C[C@@H]1CN([C@@H](C)CO)C(=O)CCCn2nncc2CO[C@@H]1CN(C)C(=O)c1cc(-c2ccccc2)on1	i	3.1	.	-2.8
O=C(Cc1ccccc1)c1ccc(O)cc1	i	-0.5	.	-1.8
CCN(CC)c1ccc(/C=C2\CCC(/C=C(/C#N)C(=O)Nc3ccccc3F)=C2N2CCOCC2)cc1	i	8.8	.	12.3
Nc1c2c(nc3ccccc13)CCC2	i	34.9*	-5.0	-0.5
CCOc1ccc(NC(=O)/C(C#N)=C\c2ccc(N3CCCC3)c(C)c2)cc1	.	97.7	.	46.8*
O=C(CC(CC(=O)c1ccccc1)c1ccccn1)c1ccccc1	i	3.0	.	4.6
O=[N+]([O-])c1ccc2cc[nH]c2c1	i	-3.9	.	9.2
Cn1nc(C(F)(F)F)cc1-c1ccc(/C=C(\C#N)C(=O)c2ccccc2)s1	.	0.9	9.3	67.7*
SMILES	Rpn11 inh	HNF4A DNA FP	TPT1 inhibitor	CSN deneddyl inh
COc1ccc(CNC(=O)C(=O)NC2CC(C)(C)NC(C)(C)C2)cc1	i	138.2*	-2.1	4.4
CC(C)(C(=O)N1CCC1(C)C(=O)NS(=O)(=O)c1ccccc1Cl)c1ccccc1 (centres undefined)	i	-3.6	.	1.3
Cc1ccc(N2C(=O)CSCC2=O)cc1	i	1.3	0.6	3.6
Cc1ccc(SCC(=O)OC(C)C(=O)Nc2ccc(S(N)(=O)=O)cc2)cc1C (centres undefined)	i	1.1	0.4	-5.8
Cc1ccc(Nc2nc3ccccc3c(=O)s2)cc1C	i	1.4	0.1	-10.4
Cc1ccc(NC(=O)NC(=O)COc2c(F)c(F)cc(F)c2F)c(C)c1	i	-5.3	.	0.8
CCc1ccccc1NC(=O)c1cccc(NC(=O)/C=C/c2ccco2)c1	i	-1.2	1.4	12.4
Cc1ccc(CNC(=O)c2cccc3c2C(=O)c2ccc(N4CCCCC4)cc2S3(=O)=O)cc1	.	37.7*	.	31.3
NC(=O)CC(NC(=O)Cc1ccc(Br)cc1)c1ccc(NC2CCN(Cc3ccccc3)CC2)c([N+](=O)[O-])c1 (centres undefined)	i	-3.5	1.4	53.2*
COc1ccc2cc1Oc1ccc(cc1)CC1c3c(cc(OC)c4c3Oc3cc5c(cc3O4)CCNC5C2)CCN1C (centres undefined)	i	99.7*	-1.1	3.7
